# Assay results from PMC6415545 (Nature, 2018).
# Like-named read-outs stand apart in the source and are kept apart here. Marks after values point to notes of the source that are not given here.
# B1: FL: full-length human UDP-α-D-glucose-6-dehydrogenase with the native 30-residue ID-tail (residues 465–494) (protein, UniProt O60701 1-494, looked up)
# chain: MFEIKKICCIGAGYVGGPTCSVIAHMCPEIRVTVVDVNESRINAWNSPTLPIYEPGLKEVVESCRGKNLFFSTNIDDAIKEADLVFISVNTPTKTYGMGKGRAADLKYIEACARRIVQNSNGYKIVTEKSTVPVRAAESIRRIFDANTKPNLNLQVLSNPEFLAEGTAIKDLKNPDRVLIGGDETPEGQRAVQALCAVYEHWVPREKILTTNTWSSELSKLAANAFLAQRISSINSISALCEATGADVEEVATAIGMDQRIGNKFLKASVGFGGSCFQKDVLNLVYLCEALNLPEVARYWQQVIDMNDYQRRRFASRIIDSLFNTVTDKKIAILGFAFKKDTGDTRESSSIYISKYLMDEGAHLHIYDPKVPREQIVVDLSHPGVSEDDQVSRLVTISKDPYEACDGAHAVVICTEWDMFKELDYERIHKKMLKPAFIFDGRRVLDGLHNELQTIGFQIETIGKKVSSKRIPYAPSGEIPKFSLQDPPNKKPKV
# modifications: full-length
# B2: hUGDH: human UDP-α-D-glucose-6-dehydrogenase, named without a construct (protein, UniProt O60701 1-494, looked up)
# UDP-glucose 6-dehydrogenase: MFEIKKICCIGAGYVGGPTCSVIAHMCPEIRVTVVDVNESRINAWNSPTLPIYEPGLKEVVESCRGKNLFFSTNIDDAIKEADLVFISVNTPTKTYGMGKGRAADLKYIEACARRIVQNSNGYKIVTEKSTVPVRAAESIRRIFDANTKPNLNLQVLSNPEFLAEGTAIKDLKNPDRVLIGGDETPEGQRAVQALCAVYEHWVPREKILTTNTWSSELSKLAANAFLAQRISSINSISALCEATGADVEEVATAIGMDQRIGNKFLKASVGFGGSCFQKDVLNLVYLCEALNLPEVARYWQQVIDMNDYQRRRFASRIIDSLFNTVTDKKIAILGFAFKKDTGDTRESSSIYISKYLMDEGAHLHIYDPKVPREQIVVDLSHPGVSEDDQVSRLVTISKDPYEACDGAHAVVICTEWDMFKELDYERIHKKMLKPAFIFDGRRVLDGLHNELQTIGFQIETIGKKVSSKRIPYAPSGEIPKFSLQDPPNKKPKV
# B3: FL-A136M: full-length hUGDH with the allostery quenching A136M substitution (protein, UniProt O60701 1-494, looked up, variant A136M)
# chain: MFEIKKICCIGAGYVGGPTCSVIAHMCPEIRVTVVDVNESRINAWNSPTLPIYEPGLKEVVESCRGKNLFFSTNIDDAIKEADLVFISVNTPTKTYGMGKGRAADLKYIEACARRIVQNSNGYKIVTEKSTVPVRMAESIRRIFDANTKPNLNLQVLSNPEFLAEGTAIKDLKNPDRVLIGGDETPEGQRAVQALCAVYEHWVPREKILTTNTWSSELSKLAANAFLAQRISSINSISALCEATGADVEEVATAIGMDQRIGNKFLKASVGFGGSCFQKDVLNLVYLCEALNLPEVARYWQQVIDMNDYQRRRFASRIIDSLFNTVTDKKIAILGFAFKKDTGDTRESSSIYISKYLMDEGAHLHIYDPKVPREQIVVDLSHPGVSEDDQVSRLVTISKDPYEACDGAHAVVICTEWDMFKELDYERIHKKMLKPAFIFDGRRVLDGLHNELQTIGFQIETIGKKVSSKRIPYAPSGEIPKFSLQDPPNKKPKV
# modifications: full-length
# Experiments:
# [1] = system: human UDP-α-D-glucose-6-dehydrogenase (hUGDH); experiment: Stopped-flow analysis of hUGDH hysteresis; assay type: biochemical; details: hUGDHFL versus hUGDHΔID, pre-steady state progress curves
# Outline: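 Stopped-flow, 25 °C. 500 nM full-length or tail-deleted enzyme in 50 mM HEPES pH 7.5, 50 mM NaCl, 5 mM EDTA was mixed 1:1 with buffer holding substrate and cofactor, giving 250 nM enzyme with both saturating. NADH absorbance at 340 nm was taken every 10–15 ms. Curves were fit to Frieden's equation for lag length; mean and s.d. from ≥ 6 curves.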
# [2] = target: T1, human UDP-α-D-glucose-6-dehydrogenase (hUGDH) (Homo sapiens, UniProt O60701); experiment: Transient state kinetics of UDP-Xyl binding; details: hUGDHFL versus hUGDHΔID
# T1 sequence (O60701 1-464 limits assumed): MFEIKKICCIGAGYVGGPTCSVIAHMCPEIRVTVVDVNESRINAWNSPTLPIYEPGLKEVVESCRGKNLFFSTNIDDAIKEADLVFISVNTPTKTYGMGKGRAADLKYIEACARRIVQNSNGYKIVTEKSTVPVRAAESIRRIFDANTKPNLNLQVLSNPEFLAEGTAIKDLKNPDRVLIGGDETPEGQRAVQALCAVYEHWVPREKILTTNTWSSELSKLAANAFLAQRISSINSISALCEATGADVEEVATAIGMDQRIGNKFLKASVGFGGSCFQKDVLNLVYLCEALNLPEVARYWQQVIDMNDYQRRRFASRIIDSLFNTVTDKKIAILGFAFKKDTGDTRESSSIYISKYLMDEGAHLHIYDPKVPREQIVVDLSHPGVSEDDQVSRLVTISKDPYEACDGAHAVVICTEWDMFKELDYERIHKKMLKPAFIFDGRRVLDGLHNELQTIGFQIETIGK
# Outline: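 Stopped-flow intrinsic tryptophan fluorescence at 25 °C (dead time ~1.2 ms): 500 nM enzyme (syringe) mixed with varied UDP-Xyl, excitation 290 nm, emission cutoff filter below 320 nm. Traces were averaged over ≥ 4 replicates per concentration and inner-filter corrected. Six concentrations were globally fit by numerical simulation to a binding-plus-two-isomerization model, selected by confidence contour analysis. Binding free energy used a mM standard state.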
# [3] = system: human UDP-α-D-glucose-6-dehydrogenase (hUGDH); experiment: Steady state kinetics: NAD+ substrate saturation curves; assay type: biochemical
# Outline: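 Separate 5-min, 25 °C pre-incubations of enzyme and substrate, then mixing. Enzyme was 100 nM hexameric hUGDH in 50 mM HEPES pH 7.5, 50 mM NaCl, 5 mM EDTA, with saturating UDP-Glc and varied NAD+. NADH was followed continuously at 340 nm (6220 M−1cm−1). Progress curves before 10% substrate depletion were fit to Frieden's equation for vss. Saturation curves were fit to the sigmoidal rate equation; n ≥ 10 data points.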
# [4] = system: human UDP-α-D-glucose-6-dehydrogenase (hUGDH); assay type: biochemical; details: for Kcat: UDP-Glc saturation curves, global fit ± standard error
# Outline: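 100 nM hexamer (500 nM dimer constructs) in 50 mM HEPES pH 7.5, 50 mM NaCl, 5 mM EDTA, 25 °C, saturating NAD+, varied UDP-Glc and UDP-Xyl. NADH was read at 340 nm. Frieden fits of early progress curves gave vss.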
# [5] = Thermodynamic shift assay; assay type: physicochemical; details: thermal denaturation, hUGDHFL-dimer versus hUGDHΔID-dimer (Fig. 3d)
# Outline: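 Dimeric constructs at 0.1 mg/mL with 5X SYPRO Orange in 50 mM HEPES pH 7.5, 50 mM NaCl, 5 mM EDTA were spun and equilibrated 20 min. Fluorescence (excitation 470–505 nm, emission 540–570 nm) was recorded every 30 s while heating from 25 to 80 °C at […] in a qPCR instrument. Buffer-control baselines were subtracted; N ≥ 3.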
molecule,measurement,setting,value
B1,slowing of the rate of activation hysteresis (E* to E) by the ID-tail,[1],39%
same,enhancement of the initial UDP-Xyl binding step by the ID-tail,[2],4.4 fold
same,gain in affinity of the initial UDP-Xyl binding step,[2],-0.9 kcal/mol
same,Hill (h),[3]; NAD+ saturation (Equation 6),0.8 ± 0.1
same,Kcat,[3]; NAD+ saturation curves,0.9 ± 0.08 S^-1
same,K0.5 (NAD^+),"[3]; NAD+ saturation, sigmoidal rate equation (Equation 6), hexameric enzyme",0.8 ± 0.20 mM
same,Kcat,[4],0.8 ± 0.01 s⁻¹
B2,destabilization by the ID-tail,[5],3.5 °C
B3,Kcat,[4],0.7 ± 0.01 s⁻¹
same,"ΔΔG, change in UDP-Xyl binding free energy",[4]; relative to the hUGDHΔID-A136M,0.03^g kcal•mol^-1
